ChEMBL document CHEMBL1149565, “Identification of a novel series of benzimidazoles as potent and selective antagonists of the human melanocortin-4 receptor” (Bioorg Med Chem Lett, 2007)
Activity calls are given as the source filed them. The calls are words filed in the database; no cut-off is given here.

Key:
Melanocortin receptor 4 [1] = biological target: T1, Melanocortin receptor 4 (Homo sapiens, UniProt P32245); assay: Displacement of [125I]NDP-alphaMSH from human melanocortin 4 receptor expressed in CHOK1 cells; assay type: cell-based, CHO-K1
T1 sequence (P32245 whole entry): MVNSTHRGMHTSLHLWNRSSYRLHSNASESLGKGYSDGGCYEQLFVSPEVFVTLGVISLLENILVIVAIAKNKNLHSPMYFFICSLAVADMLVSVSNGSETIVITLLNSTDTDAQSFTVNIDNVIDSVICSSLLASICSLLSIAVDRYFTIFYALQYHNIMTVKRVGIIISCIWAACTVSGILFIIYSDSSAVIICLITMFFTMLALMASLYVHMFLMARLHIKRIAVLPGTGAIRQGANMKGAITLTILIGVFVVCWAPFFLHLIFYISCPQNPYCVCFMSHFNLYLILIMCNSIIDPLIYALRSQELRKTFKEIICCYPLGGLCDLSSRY
Procedure, shortened: (§1)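 Membranes from CHO-K1 cells stably expressing human MC1, MC3, MC4 or MC5 receptor, 1–10 µg protein/well, in 50 mM Tris-HCl pH 7.4 with 0.2% BSA, 5 mM MgCl2, 1 mM CaCl2, 0.1 mg/mL bacitracin. Incubated with increasing test compound and 0.1–0.3 nM [125I]NDP-α-MSH, 90–120 min at 37 °C depending on subtype. Filtration on PEI-presoaked GF/C filters, cold buffer washes, radioactivity counted; nonlinear regression; three independent measurements.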

Melanocortin receptor 4 [2] = biological target: T1, Melanocortin receptor 4; assay: Antagonist activity at human melanocortin 4 receptor expressed in CHOK1 cells assessed as inhibition of NDP-alpha-MSH-stimulated cAMP production; assay type: functional, cell-based; settings: CHO-K1
Procedure, shortened: (§2)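 CHO-K1 cells stably expressing human MC4 receptor, suspended in RPMI 1640 with 0.5 mM IBMX and 0.2% protein cocktail, 7000 cells/well on anti-cAMP antibody-coated electrode plates. NDP-α-MSH concentration–response run with increasing test compound concentrations (agonist check at 10 µM alone), 40 min at 37 °C. Cells lysed, 2.5 nM ruthenium-labelled cAMP added, 90 min, then electrochemiluminescence read-out. Nonlinear regression; KB by Schild regression, logarithmic mean of three independent measurements.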

Melanocortin receptor 3 = Melanocortin receptor 3 (Homo sapiens, UniProt P41968); assay: Displacement of [125I]NDP-alphaMSH from human melanocortin 3 receptor expressed in CHOK1 cells; assay type: cell-based, CHO-K1; procedure, shortened: as §1
Sequence of Melanocortin receptor 3 (P41968 whole entry): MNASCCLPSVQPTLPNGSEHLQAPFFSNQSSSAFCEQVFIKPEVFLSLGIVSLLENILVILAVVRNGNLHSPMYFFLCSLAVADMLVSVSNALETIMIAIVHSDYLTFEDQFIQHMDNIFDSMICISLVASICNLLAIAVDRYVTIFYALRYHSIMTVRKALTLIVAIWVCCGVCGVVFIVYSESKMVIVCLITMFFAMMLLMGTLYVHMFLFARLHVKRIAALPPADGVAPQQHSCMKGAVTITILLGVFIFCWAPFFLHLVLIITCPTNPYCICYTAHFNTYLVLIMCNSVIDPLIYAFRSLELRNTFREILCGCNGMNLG

Melanocortin receptor 4 [3] = biological target: T1, Melanocortin receptor 4; assay: Agonist activity at human melanocortin 4 receptor expressed in CHOK1 cells assessed as stimulation of cAMP production at 10 uM; assay type: functional, cell-based; settings: CHO-K1; procedure, shortened: as §2
[4] = Ratio of drug level in brain to blood in Sprague-Dawley rat at 4.5 umol/kg, iv; assay type: ADME, tissue-based; settings: read-out: Ratio AUC
Procedure, shortened: (§3)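 Fed male Sprague–Dawley rats, three per time point, given 4.5 µmol/kg intravenously via penile vein in 1 ml/kg 10% DMA/90% propanediol. Under deep isoflurane anaesthesia, blood taken from vena cava at 1, 15, 30, 60, 90 and 120 min, centrifuged 2000g, 15 min, 4 °C. Plasma and brain levels measured; brain/blood ratio from AUC.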

Melanocortin receptor 5 = Melanocortin receptor 5 (Homo sapiens, UniProt P33032); assay: Displacement of [125I]NDP-alphaMSH from human melanocortin 5 receptor expressed in CHOK1 cells; assay type: cell-based, CHO-K1; procedure, shortened: as §1
Sequence of Melanocortin receptor 5 (P33032 whole entry): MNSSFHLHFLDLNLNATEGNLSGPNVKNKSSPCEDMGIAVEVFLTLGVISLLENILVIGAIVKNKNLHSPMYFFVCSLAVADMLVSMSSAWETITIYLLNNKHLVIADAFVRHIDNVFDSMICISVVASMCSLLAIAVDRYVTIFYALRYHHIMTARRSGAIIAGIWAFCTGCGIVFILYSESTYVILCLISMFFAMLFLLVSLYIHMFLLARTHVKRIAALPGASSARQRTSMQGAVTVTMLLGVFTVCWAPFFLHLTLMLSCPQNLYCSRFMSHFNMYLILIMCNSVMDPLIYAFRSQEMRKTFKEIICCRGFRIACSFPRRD

[5] = biological target: Melanocyte-stimulating hormone receptor (Homo sapiens, UniProt Q01726); assay: Displacement of [125I]NDP-alphaMSH from human melanocortin 1 receptor expressed in CHOK1 cells; assay type: cell-based, CHO-K1; procedure, shortened: as §1
Sequence of Melanocyte-stimulating hormone receptor (Q01726 whole entry): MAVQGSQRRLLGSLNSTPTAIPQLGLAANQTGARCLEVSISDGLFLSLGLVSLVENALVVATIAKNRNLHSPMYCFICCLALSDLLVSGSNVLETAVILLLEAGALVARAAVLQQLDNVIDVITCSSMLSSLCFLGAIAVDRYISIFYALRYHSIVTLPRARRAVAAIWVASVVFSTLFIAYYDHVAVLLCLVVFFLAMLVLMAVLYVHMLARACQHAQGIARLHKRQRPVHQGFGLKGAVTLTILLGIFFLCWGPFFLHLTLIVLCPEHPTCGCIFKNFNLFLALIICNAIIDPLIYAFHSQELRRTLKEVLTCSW

[6] = Half life in Sprague-Dawley rat at 4.5 umol/kg, iv; assay type: ADME, organism-based; settings: in vivo; procedure, shortened: as §3
[7] = biological target: Melanocortin receptor (M3 and M4) (Homo sapiens) (UniProt P32245+P41968); assay: Selectivity for human MC4R over human MC3R; assay type: protein assay

SMILES	Ki (Melanocortin receptor 4 [1]; read-out: Ki) [µM]	other results
CCN(CC)CCCn1c(Nc2ccc(C(C)=O)cc2)nc2ccc(C(=O)N(CCC(C)C)CCC(C)C)cc21	0.0079	–
CC(C)CCN(CCC(C)C)C(=O)c1ccc2nc(Nc3ccc(Br)cc3)n(CCCN3CCCCC3)c2c1	0.0075	–
CC(=O)c1ccc(Nc2nc3ccc(C(=O)N(CCC(C)C)CCC(C)C)cc3n2CCCN2CCCC2)cc1	0.0049	–
CC(=O)c1ccc(Nc2nc3ccc(C(=O)N(CCC(C)C)CCC(C)C)cc3n2CCCO)cc1	2.3	–
CC(C)CCN(CCC(C)C)C(=O)c1ccc2nc(Nc3cccnc3)n(CCCN3CCCCC3)c2c1	0.0042	–
CC(C)CCN(CCC(C)C)C(=O)c1ccc2nc(Nc3ccc(C(N)=O)cc3)n(CCCN3CCCCC3)c2c1	0.0065	–
CC(C)CCN(CCC(C)C)C(=O)c1ccc2nc(NCc3ccccc3)n(CCCN3CCCCC3)c2c1	0.018	–
CC(=O)c1ccc(Nc2nc3ccc(C(=O)N(CCC(C)C)CCC(C)C)cc3n2CCCN)cc1	0.06	–
COCCNc1nc2ccc(C(=O)N(CCC(C)C)CCC(C)C)cc2n1CCCN1CCCCC1	0.078	–
CC(C)CCN(CCC(C)C)C(=O)c1ccc2nc(Nc3ccc(C(=O)c4ccccc4)cc3)n(CCCN3CCCCC3)c2c1	0.0017	–
CC(C)CCN(CCC(C)C)C(=O)c1ccc2nc(Nc3ccc(-c4ccccc4)cc3)n(CCCN3CCCCC3)c2c1	0.0052	–
CNCCCn1c(Nc2ccc(C(C)=O)cc2)nc2ccc(C(=O)N(CCC(C)C)CCC(C)C)cc21	0.051	–
COc1ccc(Cc2nc3ccc(C(=O)N(CCC(C)C)CCC(C)C)cc3n2CCCN2CCCCC2)cc1	0.028	–
CC(C)CCN(CCC(C)C)C(=O)c1ccc2nc(-c3cc4ccccc4s3)n(CCCN3CCCCC3)c2c1	0.0029	–
CC(C)CCN(CCC(C)C)C(=O)c1ccc2nc(Nc3ccc(Oc4ccccc4)cc3)n(CCCN3CCCCC3)c2c1	0.0021	–
CC(=O)c1ccc(Nc2nc3ccc(C(=O)N(CCC(C)C)CCC(C)C)cc3n2CCCN2CCN(C)CC2)cc1	0.045	–
CC(=O)c1ccc(CNc2nc3ccc(C(=O)N(CCC(C)C)CCC(C)C)cc3n2CCCN2CCCCC2)cc1	0.0058	–
CC(=O)c1ccc(Nc2nc3ccc(C(=O)N(CCC(C)C)CCC(C)C)cc3n2CCCN2CCCCC2)cc1	0.002	Kb (Melanocortin receptor 4 [2]): 0.077 µM; Ki (Melanocortin receptor 3): 0.4 µM; Activity (Melanocortin receptor 4 [3]): inactive; Kp [4]: 2.9; Ki (Melanocortin receptor 5): 2.2 µM; Ki [5]: 5.2 µM; half-life [6]: 5 h
COc1cc(Nc2nc3ccc(C(=O)N(CCC(C)C)CCC(C)C)cc3n2CCCN)cc(OC)c1OC	0.42	–
CCC(=O)c1ccc(Nc2nc3ccc(C(=O)N(CCC(C)C)CCC(C)C)cc3n2CCCN2CCCCC2)cc1	0.0027	–
CC(C)CCN(CCC(C)C)C(=O)c1ccc2nc(Nc3cccc4[nH]ccc34)n(CCCN3CCCCC3)c2c1	0.014	–
CCCCN(CCCC)C(=O)c1ccc2nc(Nc3cc(OC)c(OC)c(OC)c3)n(CCCN)c2c1	1	–
CC(=O)c1ccc(Nc2nc3ccc(C(=O)N(CCC(C)C)CCC(C)C)cc3n2CCCCN)cc1	0.13	–
COC(=O)c1ccc(-c2nc3ccc(C(=O)N(CCC(C)C)CCC(C)C)cc3n2CCCN2CCCCC2)cc1	0.045	–
CC(=O)c1ccccc1Nc1nc2ccc(C(=O)N(CCC(C)C)CCC(C)C)cc2n1CCCN1CCCCC1	0.11	–
CC(=O)c1ccc(Nc2nc3ccc(C(=O)N(CCC(C)C)CCC(C)C)cc3n2CCN)cc1	0.22	–
CC(C)CCN(CCC(C)C)C(=O)c1ccc2nc(Nc3ccsc3)n(CCCN3CCCCC3)c2c1	0.033	–

SMILES	Ki (Melanocortin receptor 4 [1]; read-out: Ki) [µM]	other results
COc1ccc(-c2nc3ccc(C(=O)N(CCC(C)C)CCC(C)C)cc3n2CCCN2CCCCC2)cc1	0.037	–
COc1cc(Nc2nc3ccc(C(=O)N(CC(C)C)CC(C)C)cc3n2CCCN)cc(OC)c1OC	11	Ki (Melanocortin receptor 4 [1]; read-out: Log Ki (converted)): 11.7 µM
CC(=O)c1ccc(Nc2nc3ccc(C(=O)N(CCC(C)C)CCC(C)C)cc3n2C2CCN(C)CC2)cc1	0.05	–
CC(C)CCN(CCC(C)C)C(=O)c1ccc2nc(Nc3ccc(Cl)cc3)n(CCCN3CCCCC3)c2c1	0.0088	–
CC(=O)c1ccc(Cc2nc3ccc(C(=O)N(CCC(C)C)CCC(C)C)cc3n2CCCN2CCCCC2)cc1	0.0039	Kb (Melanocortin receptor 4 [2]): 0.014 µM; Ki (Melanocortin receptor 3): 4.5 µM; Activity (Melanocortin receptor 4 [3]): inactive; Ki (Melanocortin receptor 5): 5.9 µM; Ki [5]: > 10 µM
CC(=O)c1ccc(Nc2nc3ccc(C(=O)N(CCC(C)C)CCC(C)C)cc3n2CCCN(C)C)cc1	0.012	–
COc1ccc(C(=O)c2nc3ccc(C(=O)N(CCC(C)C)CCC(C)C)cc3n2CCCN2CCCCC2)cc1	0.00096	Kb (Melanocortin receptor 4 [2]): 0.044 µM; Ki (Melanocortin receptor 3): 0.54 µM; Activity (Melanocortin receptor 4 [3]): inactive; Ki (Melanocortin receptor 5): 1.6 µM; Ki [5]: 7.5 µM; Fold change [7]: 40
CC(C)CCN(CCC(C)C)C(=O)c1ccc2nc(Nc3ccc(N4CCCCC4)cc3)n(CCCN3CCCCC3)c2c1	0.0097	–
CCCCCN(CCCCC)C(=O)c1ccc2nc(Nc3cc(OC)c(OC)c(OC)c3)n(CCCN)c2c1	0.64	–
CC(=O)Nc1ccc(Nc2nc3ccc(C(=O)N(CCC(C)C)CCC(C)C)cc3n2CCCN2CCCCC2)cc1	0.0037	–
CC(C)CCN(CCC(C)C)C(=O)c1ccc2nc(Nc3ccc(F)cc3)n(CCCN3CCCCC3)c2c1	0.0083	–
CC(=O)c1ccc(Nc2nc3ccc(C(=O)N(CCC(C)C)CCC(C)C)cc3n2CC(C)(C)CN(C)C)cc1	0.73	–
CC(=O)c1ccc(Nc2nc3ccc(C(=O)N(CCC(C)C)CCC(C)C)cc3n2CCCN2CCOCC2)cc1	0.033	–
CC(=O)c1cccc(Nc2nc3ccc(C(=O)N(CCC(C)C)CCC(C)C)cc3n2CCCN2CCCCC2)c1	0.0045	–
CC(=O)NCCNc1nc2ccc(C(=O)N(CCC(C)C)CCC(C)C)cc2n1CCCN1CCCCC1	0.031	–
CC(C)CCN(CCC(C)C)C(=O)c1ccc2nc(-c3c[nH]c4ccccc34)n(CCCN3CCCCC3)c2c1	0.007	–
CC(=O)c1ccc(Nc2nc3ccc(C(=O)N(CC(C)C)CC(C)C)cc3n2CCCN)cc1	0.77	–
COc1ccc(Nc2nc3ccc(C(=O)N(CCC(C)C)CCC(C)C)cc3n2CCCN2CCCCC2)cc1	0.005	–
CC(C)CCN(CCC(C)C)C(=O)c1ccc2nc(Nc3ccc([N+](=O)[O-])cc3)n(CCCN3CCCCC3)c2c1	0.0022	–
CC(=O)c1ccc(-c2nc3ccc(C(=O)N(CCC(C)C)CCC(C)C)cc3n2CCCN2CCCCC2)cc1	0.02	–
CC(C)CCN(CCC(C)C)C(=O)c1ccc2nc(-c3cn(C)c4ccccc34)n(CCCN3CCCCC3)c2c1	0.0032	–
CNC(=O)c1ccc(Nc2nc3ccc(C(=O)N(CCC(C)C)CCC(C)C)cc3n2CCCN2CCCCC2)cc1	0.0033	Kb (Melanocortin receptor 4 [2]): 0.0032 µM; Ki (Melanocortin receptor 3): 0.13 µM; Activity (Melanocortin receptor 4 [3]): inactive; Ki (Melanocortin receptor 5): 0.88 µM; Ki [5]: 9.3 µM; Fold change [7]: 40
CC(C)CCN(CCC(C)C)C(=O)c1ccc2nc(Nc3ccccc3)n(CCCN3CCCCC3)c2c1	0.0073	–
CC(=O)c1ccc(Nc2nc3ccc(C(=O)N(CCC(C)C)CCC(C)C)cc3n2CCCNC(=O)OC(C)(C)C)cc1	> 10	Ki (Melanocortin receptor 4 [1]; read-out: Log Ki (converted)): 85.1 µM
COC(=O)c1ccc(Nc2nc3ccc(C(=O)N(CCC(C)C)CCC(C)C)cc3n2CCCN2CCCCC2)cc1	0.0009	–
CCCN(CCC)C(=O)c1ccc2nc(Nc3cc(OC)c(OC)c(OC)c3)n(CCCN)c2c1	17	Ki (Melanocortin receptor 4 [1]; read-out: Log Ki (converted)): 17.8 µM
